According to ChEMBL document CHEMBL5131571, “Design, Synthesis, and Evaluation of Lung-Retentive Prodrugs for Extending the Lung Tissue Retention of Inhaled Drugs” (J Med Chem, 2022):

How the values were obtained:
[1] = Drug metabolism in rat lung homogenate assessed as 1-(((S)-2-Amino-3,3-dimethylbutanoyl)oxy)ethyl-4-(2-hydroxy-2,2-diphenylacetoxy)piperidine-1-carboxylate Hydrochloride intermediate formation at 1500 ng/ml by MS/MS analysis; assay type: ADME, tissue-based; conditions: tissue homogenate
How it was run: (§1)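 Wistar Han rat lung homogenized, then diluted 1 in 4 by mass with water (pH 6.8). Incubated at nominal 1500 ng/mL, 37 °C. Breakdown followed over 1500 min by MS/MS against authenticated samples of prodrug, intermediate and parent.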

[2] = Drug metabolism in rat lung homogenate assessed as piperidin-4-yl-2-hydroxy-2,2-diphenylacetate formation at 1500 ng/ml by MS/MS analysis; assay type: ADME, tissue-based; conditions: tissue homogenate; how it was run: as §1
[3] = Stability in Crl Wistar Han rat blood at pH 7.2 assessed as half life by mass spectroscopic analysis; assay type: ADME, tissue-based
How it was run: (§2)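 1000 ng/mL final (from 200 μg/mL D6-DMSO stock) in prewarmed matrix at 37 °C with continuous shaking, triplicate. Matrices: pH 6.5 or 7.4 phosphate buffer, 1 in 4 water-diluted Wistar Han lung homogenate (pH 6.8), or fresh rat blood. Timed aliquots quenched in MeCN with labetalol/reserpine internal standards. Half-life by MS, mean ± SD.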

[4] = Stability of compound in PBS at pH 7.4 assessed as half life by LC-MS analysis; assay type: physicochemical; how it was run: as §2
[5] = Stability in Crl Wistar Han rat lung homogenate at pH 6.8 assessed as half life by mass spectroscopic analysis; assay type: ADME, tissue-based; how it was run: as §2
[6] = Stability of compound in PBS at pH 6.5 assessed as half life by LC-MS analysis; assay type: physicochemical; how it was run: as §2
[7] = Plasma concentration in Crl Sprague-Dawley rat at 0.2 mg/kg, IT measured at 2 hrs by LC-MS/MS analysis; assay type: ADME, organism-based
How it was run: (§3)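 Male Sprague Dawley rats, n = 3 per time point, given a single intratracheal dose of 0.2 mg/kg at 1 mL/kg in 5% ethanol in pH 6.5 PBS. Serial blood into EDTA, centrifuged for plasma. At 24 h, lungs taken after CO2 euthanasia, rinsed, blotted, weighed, snap-frozen and homogenized. Methanol/acetonitrile protein precipitation with imipramine internal standard. Quantified by LC–MS/MS.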

[8] = Plasma concentration in Crl Sprague-Dawley rat at 0.2 mg/kg, IT measured at 3 to 24 hrs by LC-MS/MS analysis; assay type: ADME, organism-based; conditions: in vivo, other, time 3-24 hrs; how it was run: as §3
[9] = Plasma concentration in Crl Sprague-Dawley rat at 0.2 mg/kg, IT measured at 0.5 hrs by LC-MS/MS analysis; assay type: ADME, organism-based; how it was run: as §3
[10] = Drug metabolism in rat lung homogenate assessed as 1-(((R)-2-amino-3,3-dimethylbutanoyl)oxy)ethyl 4-(2-hydroxy-2,2-diphenylacetoxy)piperidine-1-carboxylate intermediate formation at 1500 ng/ml by MS/MS analysis; assay type: ADME, tissue-based; conditions: tissue homogenate; how it was run: as §1
[11] = Plasma concentration in Crl Sprague-Dawley rat at 0.2 mg/kg, IT measured at 1 hr by LC-MS/MS analysis; assay type: ADME, organism-based; how it was run: as §3
[12] = Protein binding to Crl Wistar Han rat lung homogenate assessed as free fraction by mass spectroscopic analysis; assay type: ADME, tissue-based
How it was run: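 Rapid equilibrium dialysis of spiked 1 in 4 Wistar Han rat lung homogenate (1000 ng/mL) against pH 6.5 PBS, 4 h, 37 °C, orbital shaking. Recovery and time-0/240 matrix controls included. Samples matrix-matched 1:1, MeCN precipitation with labetalol/reserpine internal standards, MS quantification. Triplicate, mean ± SD.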

[13] = Drug concentration in lung of Crl Sprague-Dawley rat at 0.2 mg/kg, IT measured at 24 hrs by LC-MS/MS analysis; assay type: ADME, organism-based; conditions: read-out: Ct; how it was run: as §3
[14] = Plasma concentration in Crl Sprague-Dawley rat at 0.2 mg/kg, IT measured at 0.25 hrs by LC-MS/MS analysis; assay type: ADME, organism-based; how it was run: as §3

SMILES | Drug metabolism [1] | Drug metabolism [2] | half-life [3] | half-life [4] | half-life [5] | half-life [6] | concentration at 2 h [7] | Cp [8] | concentration at 0.5 h [9] | Drug metabolism [10] | concentration at 1 h [11] | fraction unbound [12] | concentration at 24 h [13] | concentration at 0.25 h [14]
CC(OC(=O)[C@@H](NC(=O)[C@@H](N)CCCCN)C(C)(C)C)OC(=O)N1CCC(OC(=O)C(O)(c2ccccc2)c2ccccc2)CC1.Cl.Cl (stereo not given in full) | Metabolite_Detected | Metabolite_Detected | – | – | – | – | – | – | – | – | – | – | – | –
CC(OC(=O)C[C@@H](N)CCCCN)OC(=O)N1CCC(OC(=O)C(O)(c2ccccc2)c2ccccc2)CC1.Cl.Cl (stereo not given in full) | – | – | 18 min | 354 min | 186 min | 1750 min | – | – | – | – | – | – | – | –
CC(OC(=O)[C@H](NC(=O)[C@@H](N)CCCCN)C(C)(C)C)OC(=O)N1CCC(OC(=O)C(O)(c2ccccc2)c2ccccc2)CC1.Cl.Cl (stereo not given in full) | – | Metabolite_Detected | – | – | – | – | 1.25 ng/mL | 1 ng/mL | 1.63 ng/mL | Metabolite_Notdetected | 2.1 ng/mL | 0.005 | 20000 ng/mL | 2.03 ng/mL
